Results as given in article PMC7744356 (European journal of medicinal chemistry, 2020).
Entries after “also recorded” stand apart in the source; their conditions may differ.

Assays:
Format in all cases: cell-based
N1303K-CFTR [1] = molecular target: T1, N1303K-CFTR (Homo sapiens, UniProt P13569, N1303K); assay: Co-potentiator activity in N1303K-CFTR expressing FRT cell model; details: for VMAX / co-potentiator activity (in words): N1303K-CFTR expressing FRT cells; for VMAX: 20 = 100%; for fold more potent than 20: EC50 relative to 20
Outline: (§1)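 FRT cells stably expressing N1303K-CFTR, grown on permeable supports and corrected with 3 μM VX-661 for 18–24 h. Short-circuit current was recorded at 37 °C in HCO3-buffered solutions with a chloride gradient and the basolateral membrane permeabilized with 250 μg/ml amphotericin B. Additions: 20 μM forskolin, 5 μM VX-770, rising test compound concentrations, then 10 μM CFTRinh-172. EC50 and maximal response come from concentration-dependence data (n=3, mean ± S.E.M.), with potency relative to a reference co-potentiator.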

N1303K-CFTR [2] = molecular target: T1, N1303K-CFTR; assay: Short-circuit current in FRT cells expressing N1303K-CFTR; details: N1303K-CFTR EC50
Outline: as §1

R347P-CFTR = R347P-CFTR (Homo sapiens, UniProt P13569, R347P); assay: Short-circuit current in FRT cells expressing R347P-CFTR; details: 20 μM 2i after 20 μM forskolin and 5 μM VX-770
Outline: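 Permeabilized FRT monolayers stably expressing R347P-CFTR were pre-corrected with 3 μM VX-661 for 18–24 h. Short-circuit current was measured at 37 °C in HCO3-buffered solutions under a chloride gradient, with the basolateral membrane opened using 250 μg/ml amphotericin B. Sequential additions: 20 μM forskolin, 5 μM VX-770, 20 μM test compound, then 10 μM CFTRinh-172.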

N1303K-CFTR [3] = molecular target: T1, N1303K-CFTR; assay: Short-circuit current in gene-edited 16HBE14o- cells expressing N1303K-CFTR
Outline: (§2)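 Gene-edited 16HBE14o- human bronchial epithelial cells carrying endogenous N1303K or I1234del CFTR were grown on permeable supports. The I1234del cells were corrected with 18 μM VX-661 plus 3 μM VX-445 for 18–24 h. Short-circuit current was measured at 37 °C in Hepes-buffered solutions with a chloride gradient. Additions: 20 μM forskolin, 5 μM VX-770, 10 μM test compound, then 10 μM CFTRinh-172. The CFTRinh-172-inhibitable ΔIsc is compared with the VX-770-alone response (mean ± S.E.M., n=3, unpaired t-test).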

I1234del-CFTR = I1234del-CFTR (Homo sapiens, UniProt P13569, DEL1234-1239); assay: Short-circuit current in gene-edited 16HBE14o- cells expressing I1234del-CFTR; details: 10 μM 2i
Outline: as §2

| co-potentiator activity (in words) (N1303K-CFTR [1]) | Structure (SMILES) | other results |
| --- | --- | --- |
| – | COc1ccc2[nH]c3c(c2c1)CCNC31CCN(Cc2ccc(F)c(Cl)c2F)CC1 [1j, 1-(3-Chloro-2,4-difluorobenzyl)-6’-methoxy-2’,3’,4’,9’-tetrahydrospiro[piperidine-4,1’-pyrido[3,4-b]indole]] | VMAX (N1303K-CFTR [1]): improved Vmax |
| most potent | COc1ccc2[nH]c3c(c2c1)CCNC31CCN(Cc2cc(F)c(F)cc2F)CC1 [2i, 6’-Methoxy-1-(2,4,5-trifluorobenzyl)-2’,3’,4’,9’-tetrahydrospiro[piperidine-4,1’-pyrido[3,4-b]indole]] | fold improvement in potency over the original compound (20) (N1303K-CFTR [2]): ~ 17 fold; activation of R347P-CFTR (in words) (R347P-CFTR): not activated; fold greater response than VX-770 alone (N1303K-CFTR [3]; 10 μM 2i): approximately 6 fold; CFTRinh-172-inhibitable short-circuit current response (N1303K-CFTR [3]; 10 μM 2i after 20 μM forskolin and 5 μM VX-770, mean ± S.E.M., n=3): 16.1 ± 0.4 μA/cm^2; fold greater response than VX-770 alone (I1234del-CFTR): ~2 fold |
| – | COc1ccc2[nH]c3c(c2c1)CCNC31CCN(Cc2cc(Cl)ccc2[N+](=O)[O-])CC1 [1c, 1-(5-Chloro-2-nitrobenzyl)-6’-methoxy-2’,3’,4’,9’-tetrahydrospiro[piperidine-4,1’-pyrido[3,4-b]indole]] | VMAX (N1303K-CFTR [1]): improved Vmax |
| active, but less potent | COc1ccc2[nH]c3c(c2c1)CCNC31CCN(Cc2ccco2)CC1 [3e, 1-(Furan-2-ylmethyl)-6’-methoxy-2’,3’,4’,9’-tetrahydrospiro[piperidine-4,1’-pyrido[3,4-b]indole]] | – |
| active | COc1ccc2[nH]c3c(c2c1)CCNC31CCN(Cc2cc(F)cc(F)c2)CC1 [2c, 1-(3,5-Difluorobenzyl)-6’-methoxy-2’,3’,4’,9’-tetrahydrospiro[piperidine-4,1’-pyrido[3,4-b]indole]] | – |
| inactive | COc1ccc2[nH]c3c(c2c1)CCNC31CCCN(Cc2ccc(F)cc2F)CC1 (stereo not drawn) [4a, 1-(2,4-Difluorobenzyl)-6’-methoxy-2’,3’,4’,9’-tetrahydrospiro[azepane-4,1’-pyrido[3,4-b]indole]] | – |
| active, but less potent | COc1ccc2[nH]c3c(c2c1)CCNC31CCN(Cc2cccnc2)CC1 [3g, 6’-Methoxy-1-(pyridin-3-ylmethyl)-2’,3’,4’,9’-tetrahydrospiro[piperidine-4,1’-pyrido[3,4-b]indole]] | – |
| decreased activity | COc1ccc2[nH]c3c(c2c1)CCNC31CCN(Cc2ccc(Cl)cc2Cl)CC1 [1d, 1-(2,4-Dichlorobenzyl)-6’-methoxy-2’,3’,4’,9’-tetrahydrospiro[piperidine-4,1’-pyrido[3,4-b]indole]] | – |
| inactive | COc1ccc2[nH]c3c(c2c1)CCN[C@@]31CCN2Cc3ccccc3C[C@H]2C1 (racemic) [6b, (+/−)-(2R,11aS)-6’-methoxy-1,2’,3,3’,4,4’,6,9’,11,11a-decahydrospiro[pyrido[1,2-b]isoquinoline-2,1’-pyrido[3,4-b]indole]] | – |
| active | COc1ccc2[nH]c3c(c2c1)CCNC31CCN(Cc2c(F)c(F)c(F)c(F)c2F)CC1 [2e, 6’-Methoxy-1-((perfluorophenyl)methyl)-2’,3’,4’,9’-tetrahydrospiro[piperidine-4,1’-pyrido[3,4-b]indole]] | – |
| decreased activity | COc1ccc2[nH]c3c(c2c1)CCNC31CCN(Cc2cc(F)cc(Cl)c2)CC1 [1e, 1-(3-Chloro-5-fluorobenzyl)-6’-methoxy-2’,3’,4’,9’-tetrahydrospiro[piperidine-4,1’-pyrido[3,4-b]indole]] | – |
| inactive | COc1ccc2[nH]c3c(c2c1)CCNC31CCNCC1 [3a, 6’-Methoxy-2’,3’,4’,9’-tetrahydrospiro[piperidine-4,1’-pyrido[3,4-b]indole]] | – |
| inactive; also recorded: inactivity | COc1ccc2c(c1)c1c(n2C)C2(CCN(Cc3ccc(F)cc3F)CC2)NCC1 [5e, 1-(2,4-Difluorobenzyl)-6’-methoxy-9’-methyl-2’,3’,4’,9’-tetrahydrospiro[piperidine-4,1’-pyrido[3,4-b]indole]] | – |
| active | COc1ccc2[nH]c3c(c2c1)CCNC31CCN(Cc2ccc(F)cc2F)CC1 [2a, 1-(2,4-Difluorobenzyl)-6’-methoxy-2’,3’,4’,9’-tetrahydrospiro[piperidine-4,1’-pyrido[3,4-b]indole]] | – |
| decreased activity | COc1ccc2c3c([nH]c2c1)C1(CCN(Cc2ccc(F)cc2F)CC1)NCC3 [5d, 1-(2,4-Difluorobenzyl)-7’-methoxy-2’,3’,4’,9’-tetrahydrospiro[piperidine-4,1’-pyrido[3,4-b]indole]] | fold more potent than 20 (N1303K-CFTR [1]): approximately 4 fold |
| active, but less potent | COc1ccc2[nH]c3c(c2c1)CCNC31CCN(Cc2ccccn2)CC1 [3f, 6’-Methoxy-1-(pyridin-2-ylmethyl)-2’,3’,4’,9’-tetrahydrospiro[piperidine-4,1’-pyrido[3,4-b]indole]] | Emax (N1303K-CFTR [1]; FRT, read-out: VMAX): 107% |
| abolished activity | COc1ccc2[nH]cc(CCNC3CCN(Cc4ccccc4)CC3)c2c1 [4d, 1-Benzyl-N-(2-(5-methoxy-1H-indol-3-yl)ethyl)piperidin-4-amine] | – |

| Structure (SMILES) | co-potentiator activity (in words) (N1303K-CFTR [1]) | other results |
| --- | --- | --- |
| COc1ccc2[nH]c3c(c2c1)CCNC31CCN(Cc2ccc(F)cc2F)C1 (stereo not drawn) [4b, 1’-(2,4-Difluorobenzyl)-6-methoxy-2,3,4,9-tetrahydrospiro[pyrido[3,4-b]indole-1,3’-pyrrolidine]] | inactive; also recorded: abolished activity | – |
| COc1ccc2[nH]c3c(c2c1)CCNC31CCCN(Cc2ccc(F)cc2F)C1 (stereo not drawn) [4c, 1-(2,4-Difluorobenzyl)-6’-methoxy-2’,3’,4’,9’-tetrahydrospiro[piperidine-3,1’-pyrido[3,4-b]indole]] | inactive; also recorded: abolished activity | – |
| COc1ccc2[nH]c3c(c2c1)CCNC31CCN(CCc2ccccc2)CC1 [3c, 6’-Methoxy-1-phenethyl-2’,3’,4’,9’-tetrahydrospiro[piperidine-4,1’-pyrido[3,4-b]indole]] | greatly reduced activity; also recorded: inactive | – |
| COc1ccc2[nH]c3c(c2c1)CCNC31CCN(CCCc2ccccc2)CC1 [3d, 6’-Methoxy-1-(3-phenylpropyl)-2’,3’,4’,9’-tetrahydrospiro[piperidine-4,1’-pyrido[3,4-b]indole]] | greatly reduced activity; also recorded: inactive | – |
| Fc1ccc(CN2CCC3(CC2)NCCc2c3[nH]c3ccc(Cl)cc23)c(F)c1 [5c, 6’-Chloro-1-(2,4-difluorobenzyl)-2’,3’,4’,9’-tetrahydrospiro[piperidine-4,1’-pyrido[3,4-b]indole]] | tolerated | fold more potent than 20 (N1303K-CFTR [1]): approximately 4 fold |
